M5 ag: CHRM5 agonism in calcium assay; CHO-K1 hM5 cells, Fluo-8 calcium fluorescence; 0% DMSO wells, 100% maximal acetylcholine response; activation, % at 3 µM; 0.19% of 360,000 active;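 active means activation above the run's mean over test compounds plus 3 SD, cut at about 23% in these data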;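 further: signal is peak over basal fluorescence ratio across the kinetic read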
Target sequence (P08912 whole entry, looked up): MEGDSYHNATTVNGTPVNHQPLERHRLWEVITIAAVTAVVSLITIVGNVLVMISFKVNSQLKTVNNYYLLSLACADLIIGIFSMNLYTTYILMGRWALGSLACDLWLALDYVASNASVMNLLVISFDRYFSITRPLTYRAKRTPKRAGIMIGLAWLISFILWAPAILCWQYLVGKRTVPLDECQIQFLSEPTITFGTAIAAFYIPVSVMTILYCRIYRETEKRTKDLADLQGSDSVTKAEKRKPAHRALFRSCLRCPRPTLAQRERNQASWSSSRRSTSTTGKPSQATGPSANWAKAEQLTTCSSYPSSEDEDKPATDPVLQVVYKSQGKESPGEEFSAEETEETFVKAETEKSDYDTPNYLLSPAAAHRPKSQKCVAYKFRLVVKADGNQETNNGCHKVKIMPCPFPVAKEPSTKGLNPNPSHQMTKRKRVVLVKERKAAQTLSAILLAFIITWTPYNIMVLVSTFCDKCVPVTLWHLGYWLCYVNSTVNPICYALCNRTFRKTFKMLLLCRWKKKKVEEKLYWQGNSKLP
M4 antag: CHRM4 antagonism in calcium assay; CHO-hM4 cells, ACh EC80, Fluo-8 calcium fluorescence; inhibition, % at 3 µM; 0.73% of 360,000 active; AID 624125;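 active means inhibition above its plate's cutoff, the mean inhibition of sample wells plus 3 SD, cut at about 27% in these data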
CHRM4 agonist: CHRM4 agonism in calcium assay; P08173; CHO-K1 hM4/Gqi5, Fluo-8 calcium fluorescence; vehicle 0%, full acetylcholine response 100%; activation, % at 3 µM; 0.14% of 360,000 active;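 active means activation above the run mean over all test wells plus 3 SD, cut at about 32% in these data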;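 further: peak over basal fluorescence ratio per well then scaled between controls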
M5 PAM: CHRM5 positive allosteric modulation; activation, % at 3 µM; 0.3% of 360,000 active; CHO-K1 hM5, Fluo-8 calcium, ACh EC20 PAM; 0% = ACh EC20, 100% = ACh EC100; P08912;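 active means activation above the run cutoff, the mean activation of all test compounds plus 3 SD, cut at about 18% in these data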
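System – CHO-K1 hM5 cells · Compound – 3 µM, single dose · Incubation – compound preincubation 140 s before EC20 acetylcholine addition · Technique – Fluo-8 calcium fluorescence · Measure – Max/basal fluorescence ratio as % of EC20–EC100 ACh window · Benchmarks – low control EC20 acetylcholine (0%), high control EC100 acetylcholine (100%) · Replication – singlicate, one well per test compound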
M5 antag: antagonists of human muscarinic M5 receptor (CHRM5); P08912; inhibition, % at 3 µM; 0.59% of 360,000 active; CHO-hM5 cells, Fluo-8 calcium fluorescence, ACh EC80;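 active means inhibition above a per-plate cutoff, the mean of that plate's test compounds plus 3 SD, cut at about 27% in these data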
CHRM4 PAM: positive allosteric modulators of human muscarinic M4 receptor; P08173; CHO-K1 hM4/Gqi5, Fluo-8 calcium fluorescence, ACh EC20; 0% = ACh EC20, 100% = maximal ACh; activation, % at 3 µM; 0.4% of 360,000 active; AID 624126;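 active means activation above its plate's cutoff, the mean activation of sample wells plus 3 SD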
Of the large screens only hits and unclear results are named; the others gave an inactive call. Most compounds without a hit are left out; they make up all but 1.9% or so of the library.

CC(=O)N1CCOc2ccc(S(=O)(=O)NC(C)c3ccccc3)cc21 (stereo not drawn)	none
Cc1ccc(S(=O)(=O)N2c3ccccc3OCC2C(C)(C)C)cc1 (stereo not drawn)	M5 PAM 21
COC(=O)C[C@H]1C[C@H]2c3cc(NS(=O)(=O)c4ccc(OC)cc4)ccc3O[C@H]2[C@H](CO)O1	none
Cc1oc2nc(SCC(=O)N3CCCCC3)nc(N)c2c1C	CHRM4 PAM 20
Cc1cccc[n+]1CC(=O)N1c2ccccc2Sc2ccccc21	M4 antag 96, M5 antag 99
O=C(OCCN1CCCCC1)c1ccccc1Br	none
CCOC(=O)C1CCCN(C(=O)Cc2c(C(=O)O)[nH]c3ccccc23)C1 (stereo not drawn)	M5 ag 38
COc1ccccc1NS(=O)(=O)c1cccc(NC(=O)Nc2ccc(Cl)cc2)c1	M4 antag 46, M5 antag 66
Cc1cc(C)c2sc(C)[n+](CCCS(=O)(=O)[O-])c2c1	none
COc1cccc(-c2cnc(C(O)c3ccc(C)c(F)c3)[nH]2)c1 (stereo not drawn)	none
CCOc1ccccc1NC(=O)c1cc(-c2ccccn2)nc2ccccc12	none
COc1ccc(/C=C2/SC(=O)N(CC(=O)NCCC(C)C)C2=O)cc1OC	none
CCCCNC(=S)NCC(c1ccccc1)c1c[nH]c2ccccc12 (stereo not drawn)	none
Cc1cc(N/C(=N\S(=O)(=O)c2ccc(F)cc2F)c2ccccc2)no1	CHRM4 PAM 19.9
Cc1ccc2nc(SCC(=O)N3CCC(Cc4ccccc4)CC3)nc(=O)n2c1	CHRM4 agonist 35
CCCNC(=O)C1(C)CCN(C(=O)c2cc(C(C)(C)C)nn2C)C1 (stereo not drawn)	none
CCCCn1c(=O)[nH]c2nc3cc(N)ccc3nc2c1=O	CHRM4 agonist 57
Cc1oc(S(=O)(=O)N2CCCCC2)cc1NC(=O)Nc1ccccc1	none
C=CCNc1sc(C(=O)c2ccccc2)c(N)c1-c1nc2ccccc2s1	M5 PAM 20, CHRM4 PAM 29
CCCC(C)C(=O)Nc1ncc(S(=O)(=O)c2ccc([N+](=O)[O-])cc2)s1 (stereo not drawn)	M5 ag 48.8, CHRM4 agonist 66.5
CC1(C(=O)Nc2ccccc2)CCN1C(=O)Cc1ccc(-c2ccccc2)cc1 (stereo not drawn)	none
CCN(CC)c1ccc(C=NNc2ccc([N+](=O)[O-])cn2)cc1	M5 ag 35, M5 antag 37
CN1CCc2c(c3ccccc3n2Cc2ccccc2)C1	M4 antag 56.9, M5 antag 42.2
CC12CCC3C(=CCc4cc(O)ccc43)C1CC(=NO)C2O (stereo not drawn)	M5 ag 24
Cc1ccc(C)c(CC(=O)N2CCCC(c3cc(C(=O)Nc4ccccc4Cl)no3)C2)c1 (stereo not drawn)	none
O=C(NNc1ccnc2cc(Cl)ccc12)C1CCCCC1	M5 antag 31
COc1cc(C(O)c2nc(/C=C/c3ccc(C(F)(F)F)cc3)cs2)ccc1F (stereo not drawn)	none
Cc1cc(C)cc(OCC(=O)NNC(=O)CC(C)c2ccccc2)c1 (stereo not drawn)	none
N#C/C(=C\c1ccc(Sc2ccc(Cl)cc2)o1)c1nc2ccccc2[nH]1	M5 antag 29
CC1CCN(C(=O)CN2C(=O)NC(c3ccccc3)(c3ccccc3)C2=O)CC1	none
COc1cc2c(cc1OC)CN(C(=O)CNS(=O)(=O)c1ccc(C)c(C)c1)CC2	M5 PAM 23, CHRM4 PAM 30
Cc1c2cc(O)c(=O)cc-2oc2cc(O)c(O)cc12	none
O=C(Nc1csc([N+](=O)[O-])c1)Nc1c(Cl)cccc1Cl	none
CN(CC1CCCN(CCc2ccccc2F)C1)C(=O)c1cc2ccccc2o1 (stereo not drawn)	M4 antag 37
CC(=O)Nc1ccc(C=NNc2ccc(S(=O)(=O)Nc3ccccc3C(=O)O)cc2[N+](=O)[O-])cc1	none
CCc1cc(-c2n[nH]c(=S)n2-c2ccccc2C)cs1	CHRM4 PAM 31
N#Cc1nc(-c2ccc(F)cc2)oc1N1CCN(C(=O)c2ccco2)CC1	none
CCOC(=O)C1(CCCc2ccccc2)CCN(C2CCN(C(C)=O)CC2)CC1	M5 antag 30
Cc1ccc(CN2CCN(CCCn3cnc4c(OCc5ccccc5)ncnc43)CC2)cc1	M4 antag 33.4
CCCCOC(=O)/C(=C\c1ccc([N+](=O)[O-])o1)NC(=O)c1ccccc1	M4 antag 29
O=Cc1ccccc1Oc1ccccc1	none
CCOC(=O)C1(CC2CCCCO2)CCN(Cc2cc3ccccc3[nH]2)CC1 (stereo not drawn)	M5 ag 61.6, M4 antag 59.4, CHRM4 agonist 124.8, M5 antag 34.5
COc1cc(CN2C[C@@H](CO)O[C@@H](n3cnc4c(NCC(C)C)ncnc43)C2)cc(OC)c1OC	CHRM4 PAM 16.8
Cc1cc2n(n1)C(c1ccc(O)cc1)Nc1ccccc1-2 (stereo not drawn)	CHRM4 PAM 30
COc1ccc(NC(=O)Cc2ccccc2)cn1	none
CC(=O)Nc1ccc(Nc2c3c4c(cccc4n(C)c2=O)C(=O)c2ccccc2-3)cc1	none
CCOC(=O)COc1ccccc1/C=C\[N+](=O)[O-]	M4 antag 27
Cc1cc(C)cc(NC(=O)CSc2nc3[nH]ncc3c(=O)[nH]2)c1	M5 PAM 22, CHRM4 PAM 31
CCSc1c([N+](=O)[O-])c(=O)n(-c2ccccc2)c2ccccc12	none
CCOC(=O)c1[nH]c(CN2CCN(c3ccc(OC)cc3)CC2)c(C(=O)OCC)c1C	none
CN(C)CC/C=C1\c2cc(Cl)ccc2Sc2cc(F)c(F)cc21	M4 antag 98, M5 antag 99
COc1ccc(-c2cc(C(=O)N3CCCCCC3)c3ccccc3n2)c(OC)c1	none
COc1cccc(COc2cc3ccccc3nc2C)c1	M5 antag 31
Nc1ncnc2c1ncn2C1OC(C(=O)NC2CC2)C(O)C1O (stereo not drawn)	M4 antag 36
Oc1ccc(Nc2nc(-c3ccc(O)cc3)cs2)cc1	CHRM4 PAM 34.5
CCN(CC(=O)Nc1cc(C)on1)CC(=O)Nc1ccccc1C(F)(F)F	none

Screening data (PubChem BioAssay)
